Tests used:
[1] = target: Glycogen synthase kinase-3 (Oryctolagus cuniculus); test: Inhibition of rabbit GSK3
[2] = target: Insulin receptor (Homo sapiens) (UniProt P06213); test: Inhibition of IRK at 10 uM
Procedure, shortened: (§1)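 Pan-kinase selectivity screen run at an outside lab using previously described assays for each kinase. Activated kinase phosphorylates its appropriate peptide or protein substrate with test substance at 10 µM. Percent inhibition is taken against control incubations in which the inhibitor is replaced by DMSO, with staurosporine as reference. Reported as the mean of duplicate determinations.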

[3] = target: Dual specificity mitogen-activated protein kinase kinase 1 (Homo sapiens) (UniProt Q02750); test: Inhibition of MEK1K at 10 uM
Procedure, shortened: as §1

[4] = target: CaM kinase II (Homo sapiens) (UniProt Q13557+Q13555+Q13554+Q9UQM7); test: Inhibition of CAMK2 at 10 uM; type: protein assay
Procedure, shortened: as §1

[5] = target: Mitogen-activated protein kinase; ERK1/ERK2 (Homo sapiens) (UniProt P27361+P28482); test: Inhibition of MAPK at 10 uM; type: protein assay
Mitogen-activated protein kinase; ERK1/ERK2 (Homo sapiens), sequence (P27361 whole entry, looked up): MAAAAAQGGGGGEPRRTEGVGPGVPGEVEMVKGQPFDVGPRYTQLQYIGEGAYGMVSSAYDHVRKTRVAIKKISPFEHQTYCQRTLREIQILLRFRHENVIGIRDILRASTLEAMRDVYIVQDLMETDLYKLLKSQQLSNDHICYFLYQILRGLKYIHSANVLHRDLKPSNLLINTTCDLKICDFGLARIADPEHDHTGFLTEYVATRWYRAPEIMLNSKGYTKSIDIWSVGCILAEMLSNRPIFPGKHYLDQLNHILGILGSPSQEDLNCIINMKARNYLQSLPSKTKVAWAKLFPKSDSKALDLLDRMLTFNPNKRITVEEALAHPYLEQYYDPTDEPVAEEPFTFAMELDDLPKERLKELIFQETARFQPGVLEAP
Mitogen-activated protein kinase; ERK1/ERK2 (Homo sapiens), sequence (P28482 whole entry, looked up): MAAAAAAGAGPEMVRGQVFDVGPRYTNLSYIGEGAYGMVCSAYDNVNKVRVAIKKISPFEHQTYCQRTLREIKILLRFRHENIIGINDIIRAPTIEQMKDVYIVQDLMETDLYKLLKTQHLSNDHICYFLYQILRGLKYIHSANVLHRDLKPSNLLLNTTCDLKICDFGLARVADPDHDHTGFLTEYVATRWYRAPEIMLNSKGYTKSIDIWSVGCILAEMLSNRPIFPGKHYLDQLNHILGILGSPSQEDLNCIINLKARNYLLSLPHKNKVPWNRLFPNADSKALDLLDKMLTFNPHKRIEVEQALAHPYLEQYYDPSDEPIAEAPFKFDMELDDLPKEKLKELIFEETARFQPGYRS
Procedure, shortened: as §1

[6] = target: Tyrosine-protein kinase Lck (Homo sapiens) (UniProt P06239); test: Inhibition of protein kinase p56 at 10 uM
Tyrosine-protein kinase Lck (Homo sapiens), sequence (P06239 2-509 limits assumed): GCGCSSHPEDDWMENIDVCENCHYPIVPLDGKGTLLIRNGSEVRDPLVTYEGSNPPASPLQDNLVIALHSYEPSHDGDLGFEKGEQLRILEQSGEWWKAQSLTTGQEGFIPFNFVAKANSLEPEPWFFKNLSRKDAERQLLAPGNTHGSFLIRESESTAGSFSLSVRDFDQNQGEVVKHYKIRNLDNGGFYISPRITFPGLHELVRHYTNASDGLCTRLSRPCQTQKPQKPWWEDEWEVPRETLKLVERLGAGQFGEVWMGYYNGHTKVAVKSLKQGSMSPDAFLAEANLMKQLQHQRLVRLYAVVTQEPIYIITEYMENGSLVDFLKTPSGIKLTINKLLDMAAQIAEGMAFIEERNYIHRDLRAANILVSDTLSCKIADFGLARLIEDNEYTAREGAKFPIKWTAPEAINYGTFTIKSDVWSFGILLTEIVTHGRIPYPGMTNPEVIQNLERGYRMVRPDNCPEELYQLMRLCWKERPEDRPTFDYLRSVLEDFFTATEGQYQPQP
Procedure, shortened: as §1

[7] = target: Tyrosine-protein kinase ABL1 (Homo sapiens) (UniProt P00519); test: Inhibition of Abl kinase at 10 uM
Tyrosine-protein kinase ABL1 (Homo sapiens), sequence (P00519 whole entry): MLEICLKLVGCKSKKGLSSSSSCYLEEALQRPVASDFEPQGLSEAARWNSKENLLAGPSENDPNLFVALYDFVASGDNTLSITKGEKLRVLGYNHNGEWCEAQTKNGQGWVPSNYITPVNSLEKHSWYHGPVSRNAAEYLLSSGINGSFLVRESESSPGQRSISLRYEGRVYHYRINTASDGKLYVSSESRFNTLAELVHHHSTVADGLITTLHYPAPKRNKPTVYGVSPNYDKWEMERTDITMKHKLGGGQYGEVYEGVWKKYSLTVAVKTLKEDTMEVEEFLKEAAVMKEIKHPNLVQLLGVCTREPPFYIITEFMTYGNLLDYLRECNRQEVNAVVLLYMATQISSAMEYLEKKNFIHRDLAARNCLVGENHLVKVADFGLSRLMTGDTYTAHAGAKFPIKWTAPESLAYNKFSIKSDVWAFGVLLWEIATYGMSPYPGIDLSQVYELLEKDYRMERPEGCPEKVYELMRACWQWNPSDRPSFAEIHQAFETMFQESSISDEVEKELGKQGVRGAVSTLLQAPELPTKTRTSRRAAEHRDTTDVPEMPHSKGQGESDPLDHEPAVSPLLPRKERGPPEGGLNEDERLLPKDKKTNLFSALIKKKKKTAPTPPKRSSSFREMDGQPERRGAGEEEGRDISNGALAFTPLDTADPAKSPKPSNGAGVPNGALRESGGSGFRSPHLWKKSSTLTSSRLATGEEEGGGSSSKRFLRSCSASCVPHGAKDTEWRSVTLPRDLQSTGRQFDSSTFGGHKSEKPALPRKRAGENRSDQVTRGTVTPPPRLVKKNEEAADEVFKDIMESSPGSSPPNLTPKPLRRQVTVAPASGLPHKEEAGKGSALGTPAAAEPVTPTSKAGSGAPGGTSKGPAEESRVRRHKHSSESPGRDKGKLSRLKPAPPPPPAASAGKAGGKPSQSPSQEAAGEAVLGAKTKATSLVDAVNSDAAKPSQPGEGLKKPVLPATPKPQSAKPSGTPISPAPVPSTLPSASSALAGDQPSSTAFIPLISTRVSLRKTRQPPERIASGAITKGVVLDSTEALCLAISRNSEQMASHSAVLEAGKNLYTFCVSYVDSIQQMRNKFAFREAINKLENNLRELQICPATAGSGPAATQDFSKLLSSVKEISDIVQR
Procedure, shortened: as §1

[8] = target: Epidermal growth factor receptor (Homo sapiens) (UniProt P00533); test: Inhibition of EGF tyrosine kinase at 10 uM
Epidermal growth factor receptor (Homo sapiens), sequence (P00533 whole entry): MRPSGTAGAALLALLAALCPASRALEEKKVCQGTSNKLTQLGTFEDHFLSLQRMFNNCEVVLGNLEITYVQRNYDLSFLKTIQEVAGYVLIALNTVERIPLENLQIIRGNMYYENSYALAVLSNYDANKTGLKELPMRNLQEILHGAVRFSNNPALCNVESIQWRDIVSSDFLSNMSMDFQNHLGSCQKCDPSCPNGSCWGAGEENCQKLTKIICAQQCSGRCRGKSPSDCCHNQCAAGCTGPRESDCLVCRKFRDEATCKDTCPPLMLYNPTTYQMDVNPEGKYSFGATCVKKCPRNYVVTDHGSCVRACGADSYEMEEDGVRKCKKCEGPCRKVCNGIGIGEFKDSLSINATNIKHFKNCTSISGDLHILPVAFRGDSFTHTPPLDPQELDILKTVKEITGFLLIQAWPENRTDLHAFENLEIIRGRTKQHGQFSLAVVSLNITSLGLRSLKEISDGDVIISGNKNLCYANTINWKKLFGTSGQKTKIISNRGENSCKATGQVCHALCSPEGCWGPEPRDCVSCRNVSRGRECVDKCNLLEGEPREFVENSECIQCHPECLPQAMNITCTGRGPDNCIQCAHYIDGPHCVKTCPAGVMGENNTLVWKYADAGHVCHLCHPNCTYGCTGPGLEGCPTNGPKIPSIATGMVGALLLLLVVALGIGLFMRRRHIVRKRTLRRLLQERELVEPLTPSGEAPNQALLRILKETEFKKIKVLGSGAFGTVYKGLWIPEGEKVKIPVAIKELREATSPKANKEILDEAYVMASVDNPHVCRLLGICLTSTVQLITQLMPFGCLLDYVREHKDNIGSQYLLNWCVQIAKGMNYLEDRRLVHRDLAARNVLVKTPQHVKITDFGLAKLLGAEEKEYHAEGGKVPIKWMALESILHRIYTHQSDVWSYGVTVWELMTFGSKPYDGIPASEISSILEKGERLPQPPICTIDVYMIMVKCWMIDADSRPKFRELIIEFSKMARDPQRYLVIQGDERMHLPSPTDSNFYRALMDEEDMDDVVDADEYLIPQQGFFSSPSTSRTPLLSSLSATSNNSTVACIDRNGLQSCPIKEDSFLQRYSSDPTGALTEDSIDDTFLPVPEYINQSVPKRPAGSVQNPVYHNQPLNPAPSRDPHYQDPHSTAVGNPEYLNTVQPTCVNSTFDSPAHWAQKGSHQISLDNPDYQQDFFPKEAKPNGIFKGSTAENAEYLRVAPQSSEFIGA
Procedure, shortened: as §1

Insulin receptor (Homo sapiens), sequence (P06213 28-758 limits assumed): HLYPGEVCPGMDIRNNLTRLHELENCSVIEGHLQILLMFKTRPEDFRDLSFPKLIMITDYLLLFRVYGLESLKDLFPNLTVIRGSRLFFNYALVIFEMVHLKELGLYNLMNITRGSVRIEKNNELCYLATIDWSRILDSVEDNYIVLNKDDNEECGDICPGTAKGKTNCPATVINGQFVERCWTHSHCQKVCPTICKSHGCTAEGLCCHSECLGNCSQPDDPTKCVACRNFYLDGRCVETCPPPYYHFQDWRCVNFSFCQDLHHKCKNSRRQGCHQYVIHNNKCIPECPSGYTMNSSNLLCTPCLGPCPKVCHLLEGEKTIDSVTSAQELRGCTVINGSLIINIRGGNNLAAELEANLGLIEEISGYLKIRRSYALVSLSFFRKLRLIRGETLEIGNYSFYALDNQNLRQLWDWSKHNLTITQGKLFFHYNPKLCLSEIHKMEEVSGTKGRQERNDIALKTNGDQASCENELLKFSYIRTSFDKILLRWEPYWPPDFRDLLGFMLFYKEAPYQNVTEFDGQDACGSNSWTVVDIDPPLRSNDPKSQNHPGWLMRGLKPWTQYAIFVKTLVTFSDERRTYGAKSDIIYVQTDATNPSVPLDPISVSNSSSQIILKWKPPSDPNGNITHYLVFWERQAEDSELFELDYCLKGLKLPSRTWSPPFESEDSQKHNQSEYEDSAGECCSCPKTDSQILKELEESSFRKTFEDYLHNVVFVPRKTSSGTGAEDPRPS
Insulin receptor (Homo sapiens), sequence (P06213 763-1382 limits assumed): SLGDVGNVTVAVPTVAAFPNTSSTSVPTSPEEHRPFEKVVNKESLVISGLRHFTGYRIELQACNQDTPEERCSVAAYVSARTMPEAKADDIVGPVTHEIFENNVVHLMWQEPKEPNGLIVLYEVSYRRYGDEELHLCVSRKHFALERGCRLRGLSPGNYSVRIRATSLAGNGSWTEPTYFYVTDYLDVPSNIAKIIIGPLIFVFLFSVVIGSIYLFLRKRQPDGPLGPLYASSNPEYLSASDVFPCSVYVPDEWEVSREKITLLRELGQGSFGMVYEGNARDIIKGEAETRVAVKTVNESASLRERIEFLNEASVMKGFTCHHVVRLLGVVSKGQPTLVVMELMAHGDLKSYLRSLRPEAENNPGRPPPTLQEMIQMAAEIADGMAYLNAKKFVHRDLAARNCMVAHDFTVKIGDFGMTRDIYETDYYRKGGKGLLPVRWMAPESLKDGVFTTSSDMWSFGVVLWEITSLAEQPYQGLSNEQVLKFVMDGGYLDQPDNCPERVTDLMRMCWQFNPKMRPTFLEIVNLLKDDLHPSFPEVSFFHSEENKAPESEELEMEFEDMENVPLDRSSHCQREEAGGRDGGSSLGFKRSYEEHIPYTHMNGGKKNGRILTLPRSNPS

## COc1ccc(CCN2C(=O)CSC2=S)cc1
[1]
  IC50: 100 µM

## O=C1CNC(=O)N1Cc1ccccc1
[1]
  IC50: 100 µM

## CCn1c(=O)sn(C)c1=O
[1]
  IC50: 5 µM

## CCn1sc(=O)n(-c2ccccc2)c1=O
[1]
  IC50: 6 µM

## CCOC(=O)Cn1c(=O)sn(C)c1=O
[2]
  inhibition: 50%
[3]
  inhibition: 19%
[4]
  inhibition: 15%
[5]
  inhibition: < 10%
[6]
  inhibition: < 10%
[1]
  IC50: 2 µM
[7]
  inhibition: < 10%
[8]
  inhibition: 19%

## O=C1CCC(=O)C1
[1]
  IC50: > 100 µM

## Cn1c(=O)ssc1=O
[1]
  IC50: 100 µM

## CCCn1sc(=O)n(CC)c1=O
[1]
  IC50: 10 µM

## O=C(c1ccccc1)n1c(=O)n(-c2ccccc2)c(=O)n1C(=O)c1ccccc1
[1]
  IC50: 100 µM

## O=C1CSC(=S)N1CCc1ccccc1
[1]
  IC50: 35 µM

## Cc1ccc(-n2c(=O)sn(C)c2=O)cc1
[1]
  IC50: 5 µM

## Cn1sc(=O)n(-c2cccc3ccccc23)c1=O
[1]
  IC50: 2 µM

## Cn1sc(=O)n(-c2cccc(Br)c2)c1=O
[1]
  IC50: 4 µM

## O=C1CNC(=O)N1 [HYDANTOIN]
[1]
  IC50: 100 µM

## Cn1sc(=O)n(-c2ccc(Br)cc2)c1=O
[1]
  IC50: 1.1 µM

## CCn1sc(=O)n(Cc2ccccc2)c1=O [KRM-7777]
[1]
  IC50: 7 µM

## O=C1CSC(=O)N1 [THIAZOLIDINEDIONE]
[1]
  IC50: 100 µM

## O=C1CSC(=O)N1Cc1ccccc1
[1]
  IC50: 100 µM

## CCOC(=O)CN1C(=O)C=CC1=O
[1]
  IC50: 3 µM

## Cn1c(=O)n(-c2ccccc2)c(=O)n1C
[1]
  IC50: 100 µM

## COc1ccc(CN2C(=O)C=CC2=O)cc1
[1]
  IC50: 2.5 µM

## O=c1ssc(=O)n1-c1ccccc1
[1]
  IC50: 12 µM

## Cn1sc(=O)n(C2CCCCC2)c1=O
[1]
  IC50: 100 µM

## Cn1sc(=O)n(-c2ccccc2)c1=O
[1]
  IC50: 2 µM

## Cn1sc(=O)n(-c2ccc(C(F)(F)F)cc2)c1=O
[2]
  inhibition: 36%
[3]
  inhibition: < 10%
[4]
  inhibition: < 10%
[5]
  inhibition: < 10%
[6]
  inhibition: < 10%
[1]
  IC50: 6 µM
[7]
  inhibition: < 10%
[8]
  inhibition: 17%

## NN1C(=O)CSC1=S [AMINORHODANINE]
[1]
  IC50: 100 µM

## CCn1c(=O)sn(C(C)C)c1=O
[1]
  IC50: 35 µM

## O=C(O)CN1C(=O)CSC1=S [RHODANINE-3-ACETIC ACID]
[1]
  IC50: 100 µM

## O=C1C=CC(=O)N1CCc1ccccc1
[1]
  IC50: 2 µM

## O=c1sn(Cc2ccccc2)c(=O)n1Cc1ccccc1
[2]
  inhibition: 19%
[3]
  inhibition: < 10%
[4]
  inhibition: 35%
[5]
  inhibition: < 10%
[6]
  inhibition: 27%
[1]
  IC50: 10 µM
[7]
  inhibition: < 10%
[8]
  inhibition: < 10%

## O=C(Cn1c(=O)n(-c2ccccc2)c(=O)n1CC(=O)c1ccccc1)c1ccccc1
[1]
  IC50: 100 µM

## C1=CCN(Cc2ccccc2)C1
[1]
  IC50: > 100 µM

## CCn1sc(=O)n(-c2ccc([N+](=O)[O-])cc2)c1=O
[2]
  inhibition: 46%
[3]
  inhibition: < 10%
[4]
  inhibition: < 10%
[5]
  inhibition: 10%
[1]
  IC50: 8.5 µM
[7]
  inhibition: < 10%
[8]
  inhibition: 40%

## CCn1c(=O)sn(C2CCCCC2)c1=O
[2]
  inhibition: < 10%
[3]
  inhibition: < 10%
[4]
  inhibition: 23%
[5]
  inhibition: < 10%
[6]
  inhibition: < 10%
[1]
  IC50: 10 µM
[7]
  inhibition: < 10%
[8]
  inhibition: < 10%

## O=c1ssc(=O)n1Cc1ccccc1
[1]
  IC50: 12 µM

## Cn1sc(=O)n(-c2ccc(F)cc2)c1=O
[1]
  IC50: 4 µM

## O=C1CCC(=O)N1Cc1ccccc1
[1]
  IC50: > 50 µM

## CCn1sc(=O)n(CC)c1=O
[1]
  IC50: 25 µM

## COc1ccc(CCN2C(=O)C=CC2=O)cc1
[1]
  IC50: 3 µM

## Cn1sc(=O)n(Cc2ccccc2)c1=O
[2]
  inhibition: 20%
[3]
  inhibition: < 10%
[4]
  inhibition: 16%
[5]
  inhibition: < 10%
[6]
  inhibition: 35%
[7]
  inhibition: < 10%
[8]
  inhibition: 25%

## O=C(CN1C(=O)CSC1=S)c1ccccc1
[1]
  IC50: 50 µM

## Cn1sc(=O)n(-c2ccc(Cl)cc2)c1=O
[1]
  IC50: 4 µM

## Cn1sc(=O)n(-c2ccccc2Br)c1=O
[1]
  IC50: 6 µM

## O=C1CCCN1Cc1ccccc1
[1]
  IC50: > 100 µM

## O=C1C=CC(=O)N1CCCCCc1ccccc1
[1]
  IC50: 3 µM

## O=C1C=CC(=O)C1
[1]
  IC50: 12 µM
